ChEMBL document CHEMBL1909630, “Azaxanthene based selective glucocorticoid receptor modulators: design, synthesis, and pharmacological evaluation of (S)-4-(5-(1-((1,3,4-thiadiazol-2-yl)amino)-2-methyl-1-oxopropan-2-yl)-5H-chromeno[2,3-b]pyridin-2-yl)-2-fluoro-N,N-dimethylbenzamide (BMS-776532) and its methylene homologue …” (J Med Chem, 2011)

Experiments:
[1] = Cmax in Sprague-Dawley rat at 50 mg/kg, po; type: ADME, organism-based; set-up: dose 50 mg/kg, route oral; conditions: in vivo
Procedure, shortened: (§1)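 Male Sprague-Dawley rats received a single intravenous (1 mg/kg) or oral (10 or 50 mg/kg) dose. Plasma pharmacokinetic parameters were derived from these profiles.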

Blood = test: Antiinflammatory activity in human whole blood assessed as inhibition of IL-1beta-induced IL-8 production after overnight incubation by ELISA relative to Dexamethasone; type: functional
Procedure, shortened: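 Whole blood from two donors per experiment was collected into ACD-A. Compounds were added and the blood was incubated about 20 h at 37 °C under 5% CO2. Blood was then stimulated for 5 h with LPS (final 100 ng/mL, for TNFα) or IL-1β (final 10 ng/mL, for IL-8). Plasma TNFα or IL-8 was measured by ELISA. Efficacy was expressed as % of dexamethasone, and values are means of at least two experiments.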

Estrogen receptor = target: T1, Estrogen receptor (Homo sapiens, UniProt P03372); test: Displacement of fluorescently labeled ligand from ERalpha receptor by fluorescence polarization assay
T1 sequence (P03372 whole entry): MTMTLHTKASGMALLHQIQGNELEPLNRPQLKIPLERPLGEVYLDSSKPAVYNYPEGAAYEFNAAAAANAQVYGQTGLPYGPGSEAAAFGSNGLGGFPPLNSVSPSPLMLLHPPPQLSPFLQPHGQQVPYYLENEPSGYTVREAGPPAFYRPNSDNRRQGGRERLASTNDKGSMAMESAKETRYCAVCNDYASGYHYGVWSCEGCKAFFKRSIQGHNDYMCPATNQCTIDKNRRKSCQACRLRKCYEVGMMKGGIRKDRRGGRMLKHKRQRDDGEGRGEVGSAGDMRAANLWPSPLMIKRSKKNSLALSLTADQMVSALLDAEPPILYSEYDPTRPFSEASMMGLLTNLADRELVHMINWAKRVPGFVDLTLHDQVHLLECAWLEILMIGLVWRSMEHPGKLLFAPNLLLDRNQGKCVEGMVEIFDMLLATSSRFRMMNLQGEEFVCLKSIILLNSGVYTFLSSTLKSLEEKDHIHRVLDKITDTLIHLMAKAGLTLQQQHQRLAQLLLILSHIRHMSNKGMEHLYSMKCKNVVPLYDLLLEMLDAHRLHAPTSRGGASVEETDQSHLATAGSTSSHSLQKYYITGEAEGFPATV
Procedure, shortened: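 Binding was measured by fluorescence polarization competition between compound and a fluorescent ligand for full-length receptor or ligand-binding domain. Values are means of at least two experiments.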

Rattus norvegicus = test: Antiinflammatory activity in po dosed Freund's complete adjuvant-induced Lewis rat arthritis model assessed as reduction in onset of arthritis; type: functional, organism-based
Procedure, shortened: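 Male Lewis rats were inoculated with Mycobacterium butyricum in incomplete Freund's adjuvant. Oral dosing was daily and preventative, running from day 0 to day 21. Onset and progression of arthritis were followed, and ED50 was estimated from the dose response.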

[2] = target: T2, Mineralocorticoid receptor (Homo sapiens, UniProt P08235); test: Agonist activity at human mineralocorticoid receptor expressed in human A549 cells by fluorescence polarization assay; type: functional, cell-based
T2 sequence (P08235 whole entry): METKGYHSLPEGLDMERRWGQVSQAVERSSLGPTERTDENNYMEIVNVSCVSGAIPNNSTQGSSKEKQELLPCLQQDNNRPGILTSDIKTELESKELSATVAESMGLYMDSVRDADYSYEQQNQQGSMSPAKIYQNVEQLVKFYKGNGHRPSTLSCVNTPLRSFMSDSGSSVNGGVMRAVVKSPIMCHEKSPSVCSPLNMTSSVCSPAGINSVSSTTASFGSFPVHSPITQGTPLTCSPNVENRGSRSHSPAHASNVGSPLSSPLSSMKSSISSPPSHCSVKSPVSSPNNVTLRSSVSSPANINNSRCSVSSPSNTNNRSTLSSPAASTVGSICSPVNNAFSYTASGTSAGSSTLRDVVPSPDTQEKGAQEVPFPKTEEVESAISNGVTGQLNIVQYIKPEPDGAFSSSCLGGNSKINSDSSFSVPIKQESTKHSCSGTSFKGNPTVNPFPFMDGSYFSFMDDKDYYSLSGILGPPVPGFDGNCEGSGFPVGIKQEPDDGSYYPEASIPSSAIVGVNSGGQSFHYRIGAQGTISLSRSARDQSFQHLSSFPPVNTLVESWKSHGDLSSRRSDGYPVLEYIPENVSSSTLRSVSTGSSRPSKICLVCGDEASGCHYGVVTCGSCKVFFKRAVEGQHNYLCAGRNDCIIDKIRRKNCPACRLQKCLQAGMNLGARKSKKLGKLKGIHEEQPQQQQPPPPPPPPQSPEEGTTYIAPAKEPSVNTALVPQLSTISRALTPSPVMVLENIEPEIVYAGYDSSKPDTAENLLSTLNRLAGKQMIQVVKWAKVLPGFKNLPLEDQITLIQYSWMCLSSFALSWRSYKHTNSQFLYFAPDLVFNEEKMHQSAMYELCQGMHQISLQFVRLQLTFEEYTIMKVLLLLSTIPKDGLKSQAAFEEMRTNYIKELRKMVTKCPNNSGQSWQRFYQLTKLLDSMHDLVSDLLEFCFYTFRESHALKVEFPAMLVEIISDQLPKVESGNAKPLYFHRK

[3] = Tmax in Sprague-Dawley rat at 50 mg/kg, po; type: ADME, organism-based; set-up: dose 50 mg/kg, route oral; conditions: in vivo; procedure, shortened: as §1
[4] = Drug level in plasma of Sprague-Dawley rat at 30 mg/kg, po measured after 6 hrs; type: ADME, organism-based; set-up: dose 30 mg/kg, route oral; conditions: read-out: Drug uptake
Procedure, shortened: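 Plasma exposure was measured in Sprague-Dawley rats 6 h after a single oral dose of 30 mg/kg given in the carrageenan paw edema study.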

| Cmax [1] | Ki (Estrogen receptor) | EC50 [2] | Tmax [3] | concentration at 6 h [4] | SMILES | Imax (Blood) | Activity (Rattus norvegicus) |
| --- | --- | --- | --- | --- | --- | --- | --- |
| 3080 ng/mL | > 75 µM | > 5 µM | 3.3 h | 1110 nM | CCN(C)C(=O)c1ccc(-c2ccc3c(n2)Oc2ccccc2[C@@H]3C(C)(C)C(=O)Nc2nncs2)cc1F | 88% | Dose-dependent effect |
| 3210 ng/mL | > 75 µM | > 5 µM | 1.7 h | 788 nM | CN(C)C(=O)c1ccc(-c2ccc3c(n2)Oc2ccccc2[C@H]3C(C)(C)C(=O)Nc2nncs2)cc1F | 70% | Dose-dependent effect |
